Measurements from ChEMBL document CHEMBL1125417, “Development of a series of phenyltetrazole leukotriene D4 (LTD4) receptor antagonists” (J Med Chem, 1992).
Active and inactive are the calls of the source. No cut-off for these calls is given here.

The compounds below were run against T1, Cysteinyl leukotriene receptor 1 (Cavia porcellus) (UniProt Q2NNR5) (assay: Antagonistic activity against leukotriene D4 (LTD4) receptor).
T1 sequence (whole entry): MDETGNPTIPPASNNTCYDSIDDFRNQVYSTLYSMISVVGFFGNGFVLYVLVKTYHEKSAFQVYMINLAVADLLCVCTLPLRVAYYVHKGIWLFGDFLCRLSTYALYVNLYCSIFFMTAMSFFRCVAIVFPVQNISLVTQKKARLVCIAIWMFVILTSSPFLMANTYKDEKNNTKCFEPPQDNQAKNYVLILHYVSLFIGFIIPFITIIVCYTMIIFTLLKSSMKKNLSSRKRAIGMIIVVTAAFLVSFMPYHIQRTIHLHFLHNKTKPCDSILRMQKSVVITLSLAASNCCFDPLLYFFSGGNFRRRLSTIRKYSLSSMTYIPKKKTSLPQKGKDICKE
Assay type: functional
Method in brief: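 Isolated tissue strips in baths of physiological salt solution (mM: NaCl 118.2, NaHCO₃ 24.8, dextrose 10.0, Ca²⁺ 1.2) at 37 °C, gassed with 95% O₂/5% CO₂, under 0.5 g resting tension. Cumulative LTD₄ concentration–response curves were recorded. Each antagonist was in contact with the tissue for 30 min before the final LTD₄ curve.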

SMILES | pKB
CCCCCCCCCCOc1ccc(-c2nnn(CCCCc3nnn[nH]3)n2)cc1 | 5.09
FC(F)(F)CCCCCOc1ccc(-c2nnn(CCCCc3nnn[nH]3)n2)cc1 | 5.82
O=C(O)CCCCn1nnc(-c2ccc(OCCCCc3ccccc3)cc2)n1 | 5.97
c1ccc(CCCCOc2ccc(-c3nnn(CCCCCc4nnn[nH]4)n3)cc2)cc1 | 6.54

Further lines, results first:

pKB | SMILES
6.36 | c1ccc2oc(COc3ccc(-c4nnn(CCCCc5nnn[nH]5)n4)cc3)cc2c1
5.43 | FC(F)(F)CCCCCCCOc1ccc(-c2nnn(CCCCc3nnn[nH]3)n2)cc1
6.86 | c1ccc(CCCCOc2ccc(-c3nnn(CCCc4nnn[nH]4)n3)cc2)cc1
6.68 | c1ccc2nc(COc3ccc(-c4nnn(CCCCc5nnn[nH]5)n4)cc3)ccc2c1
5.41 | NC(=O)CCCCn1nnc(-c2ccc(OCCCCc3ccccc3)cc2)n1
5.83 | c1ccc(CCCCCCOc2ccc(-c3nnn(CCCCc4nnn[nH]4)n3)cc2)cc1

Each compound was assayed on Cysteinyl leukotriene receptor 1 (Cavia porcellus) (assay: Antagonist activity tested against Cysteinyl leukotriene D4 receptor).

SMILES | pKB
c1ccc(CCOc2ccc(-c3nnn(CCCCc4nnn[nH]4)n3)cc2)cc1 | 6.51
O=C(O)c1ccccc1Cn1nnc(-c2cccc(CSc3ccc4ccccc4n3)c2)n1 | 7.02
FC(F)(F)CCCCOc1ccc(-c2nnn(CCCCc3nnn[nH]3)n2)cc1 | 5.92
O=C(O)c1cccc(Cn2nnnc2-c2cccc(CSc3ccc4ccccc4n3)c2)c1 | 6.2
Cc1ccccc1S(=O)(=O)NC(=O)NC(=O)CCCCn1nnc(-c2ccc(OCCCCc3ccccc3)cc2)n1 | 5.86
N#CNC(=O)CCCCn1nnc(-c2ccc(OCCCCc3ccccc3)cc2)n1 | 6.1
c1ccc(CCCCOc2ccc(-c3nnn(CCCCCCc4nnn[nH]4)n3)cc2)cc1 | 6.24
O=C(O)c1ccc(Cn2nnc(-c3cccc(CSc4ccc5ccccc5n4)c3)n2)cc1 | 5.88
c1ccc(CCCCOc2ccc(-c3nnn(CCCCCCCCc4nnn[nH]4)n3)cc2)cc1 | 5.7

The remaining lines, values ahead:

pKB | SMILES
6.79 | c1ccc(CCCOc2ccc(-c3nnn(CCCCc4nnn[nH]4)n3)cc2)cc1
5.62 | O=C(O)c1cccc(Cn2nnc(-c3cccc(CSc4ccc5ccccc5n4)c3)n2)c1
5.92 | c1ccc(CCCCOc2ccc(-c3nn[nH]n3)cc2)cc1
5.52 | CCCOc1ccc(-c2nnn(CCCCc3nnn[nH]3)n2)cc1
6.91 | c1ccc(CCCCOc2ccc(-c3nnn(CCCCc4nnn[nH]4)n3)cc2)cc1
5.92 | Cc1ccccc1S(=O)(=O)NC(=O)CCCCn1nnc(-c2ccc(OCCCCc3ccccc3)cc2)n1
5.87 | O=C(O)c1ccccc1Cn1nnc(-c2ccc(CSc3ccc4ccccc4n3)cc2)n1
6.31 | c1ccc(CCCCOc2ccc(-c3nnnn3CCCCc3nnn[nH]3)cc2)cc1
5.38 | c1ccc(CCCCOc2cccc(-c3nnn(CCCCc4nnn[nH]4)n3)c2)cc1
5.9 | c1ccc(CCCCCOc2ccc(-c3nnn(CCCCc4nnn[nH]4)n3)cc2)cc1
5.96 | c1ccc(CCCCOc2ccc(-c3nnn(CCCCCCCc4nnn[nH]4)n3)cc2)cc1
6.57 | c1cc(CSc2ccc3ccccc3n2)cc(-c2nnn(CCCCc3nnn[nH]3)n2)c1
5.8 | c1ccc(CCCCn2nnc(-c3ccc(OCCCCc4nnn[nH]4)cc3)n2)cc1
inactive | c1cc(-c2nnn(CCCCc3nnn[nH]3)n2)ccc1OCCCCc1nn[nH]n1
